For one compound, Activity, inhibition and viability results are on record in ChEMBL document CHEMBL4304819, “Natural product pectolinarigenin exhibits potent anti-metastatic activity in colorectal carcinoma cells in vitro and in vivo” (2019).

Test [1] relates to HCT-116. Put plainly: Induction of apoptosis in human HCT116 cells assessed as nuclear fragmentation up to 40 uM after 48 hrs by Hoechst 33258 staining-based fluorescent microscopic analysis. The class given is functional, cell-based. The gist of the method:
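Cells (1–2 × 10^5 per well) plated on 18-mm coverslips in six-well plates for 24 h, treated at various concentrations for 48 h, washed with cold PBS, fixed 15 min in 4% paraformaldehyde, stained with Hoechst 33258 (5 μg/ml); condensed/fragmented nuclei scored by fluorescence microscopy (10×); stained positive cells, mean ± SD of three experiments.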

In test [2] the test system is HCT-116. The experiment in a line: Anticlonogenic activity against human HCT116 cells assessed as reduction in colony formation up to 40 uM incubated for 24 hrs supplemented with fresh medium containing compound every 3 days for 12 days by crystal violet staining-based microscopic analysis. The class given is functional, cell-based. A digest of the protocol:
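Cells seeded at 400–800 per well in 6-well plates; after 24 h, treated with 0–40 μM in fresh medium (with or without compound) replaced every three days for 12 days. Colonies fixed in methanol, stained with 0.5% crystal violet for 15 min and counted by microscope; reported as surviving colonies, mean ± SD of three experiments.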

The subject of test [3] is CT26. Put plainly: Induction of apoptosis in mouse CT26 cells assessed as early apoptotic cells at 20 uM after 48 hrs by Annexin V-FITC/propidium iodide staining-based flow cytometric analysis (reference value: 2.84 %). The class given is functional. A digest of the protocol:
(§1)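 CT26 cells seeded at 1–2 × 10^5 per well in six-well plates for 24 h, then exposed to PEC (0–40 μM) for 24 or 48 h. Cells harvested, washed twice in cold PBS, stained with Annexin V-FITC/PI and read by flow cytometry. Early apoptotic = Annexin V+ only; late apoptotic = Annexin V+/PI+. Mean ± SD of three experiments.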
In general terms: A flow cytometer gives signals particle by particle.

For test [4], the system named is CT26. Put plainly: Induction of apoptosis in mouse CT26 cells assessed as viable cells at 40 uM after 48 hrs by Annexin V-FITC/propidium iodide staining-based flow cytometric analysis (reference value: 88.9 %). The class given is functional. To be noted: CT26, 48 h, read-out: Activity. The gist of the method:
as §1

The test system of test [5] is CT26. The experiment in a line: Inhibition of colony formation in mouse CT26 cells assessed as reduction in number of colonies up to 40 uM incubated for 24 hrs supplemented with fresh medium containing compound every 3 days for 12 days by crystal violet staining-based microscopic analysis. The class given is functional, cell-based. A digest of the protocol: (§2)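 400–800 cells per well seeded in 6-well plates; after 24 h, PEC (0–40 μM) added. Medium with or without compound replaced every three days for 12 days. Colonies washed in cold PBS, fixed in methanol, stained 15 min with 0.5% crystal violet and counted under a microscope. Mean ± SD of three experiments.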

Test [6] relates to CT26. The experiment in a line: Antimetastatic activity against mouse CT26 cells allografted in Balb/c mouse assessed as reduction in weight of tumour nodules weight at 50 mg/kg, ip administered daily for 14 days starting from 6 days post implantation. The class given is functional, organism-based. A digest of the protocol: (§3)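 Female BALB/c mice (6–8 weeks) injected ip with 5 × 10^5 CT26 cells; from day 6, randomized (eight per group) to ip vehicle, 25 or 50 mg/kg once daily for 14 days. Abdominal circumference and body weight every 3 days; abdominal nodules counted by eye and weighed; spleens assessed; paraffin tumour sections immunostained (Ki-67, MMP-9, p-Stat3) with DAB detection.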

For test [7], the system named is HCT-116. Put plainly: Inhibition of colony formation in human HCT116 cells assessed as reduction in number of colonies up to 40 uM incubated for 24 hrs supplemented with fresh medium containing compound every 3 days for 12 days by crystal violet staining-based microscopic analysis. The class given is functional, cell-based. The gist of the method:
as §2

Test [8] deals with CT26. Put plainly: Induction of apoptosis in mouse CT26 cells assessed as increase in Bax protein expression up to 40 uM after 48 hrs by Western blot analysis. The class given is functional, cell-based. A digest of the protocol: (§4)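 CT26 cells exposed 48 h to PEC at 0, 10, 20 and 40 μM, washed twice in cold PBS, lysed in RIPA. Protein measured by Lowry and equalized, run on SDS-PAGE, blotted to PVDF. Blocked 1 h at 37 °C, primary antibodies (Bax, Bcl-2, pro-caspase-3, cleaved caspase-3) overnight at 4 °C, secondary 1 h, ECL detection, densitometry.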

The test system of test [9] is HCT-116. Put plainly: Antimetastatic activity against human HCT116 assessed as inhibition of MMP-9 expression after 48 hrs by Western blot analysis. The class given is functional, cell-based. The gist of the method: (§5)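 Cells treated 48 h at 0, 10, 20 and 40 μM, washed in cold PBS, lysed in RIPA; protein equalized by Lowry assay, resolved by SDS-PAGE, transferred to PVDF, blocked 1 h at 37 °C, primary antibody overnight at 4 °C, secondary 1 h, ECL detection, densitometry. β-actin loading control.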

Test [10] relates to CT26. Put plainly: Antiproliferative activity against mouse CT26 cells assessed as inhibition of cell viability up to 40 uM by MTT assay. The class given is functional, cell-based. To be noted: TDE = time-dependent effect. A digest of the protocol:
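Exponentially growing cells (2–6 × 10^3 per well) seeded in 96-well plates for 24 h, then exposed to 0, 2.5, 5, 10, 20, 40 µM for 24, 48 and 72 h. MTT (5 mg/mL stock) added 2–4 h at 37 °C; formazan dissolved in DMSO, absorbance at 570 nm. Three independent experiments.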
(Formazan colour is commonly taken as a measure of viable cells.)

The test system of test [11] is HCT-116. Put plainly: Induction of apoptosis in human HCT116 cells assessed as increase in cleaved caspase-3 expression after 48 hrs by Western blot analysis. The class given is functional, cell-based. A digest of the protocol: as §5
A general note: Immunoblotting shows a protein as a band on a membrane.

Test [12] deals with CT26. The experiment in a line: Antimetastatic activity against mouse CT26 cells allografted in Balb/c mouse assessed as reduction in abdominal circumference at 25 to 50 mg/kg, ip administered daily for 14 days starting from 6 days post implantation. The class given is functional, organism-based. The gist of the method: as §3
In test [13] the test system is CT26. Put plainly: Induction of apoptosis in mouse CT26 cells assessed as increase in cleaved caspase-3 expression after 48 hrs by Western blot analysis. The class given is functional, cell-based. A digest of the protocol: as §4
Test [14] has as its system HCT-116. The experiment in a line: Induction of apoptosis in human HCT116 cells assessed as necrotic cells at 20 uM after 48 hrs by Annexin V-FITC/propidium iodide staining-based flow cytometric analysis (reference value: 8.24 %). The class given is functional. The gist of the method:
(§6)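 Cells (1–2 × 10^5 per well) seeded in six-well plates 24 h, treated at 0–40 μM for 24 h or 48 h, harvested, washed twice in cold PBS, stained with Annexin V-FITC/PI and analysed by flow cytometry; early (Annexin V only) and late (Annexin V and PI) apoptotic fractions quantified; three experiments.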

Test [15] deals with HCT-116. The experiment in a line: Antimigratory activity against human HCT116 cells assessed as inhibition of cell migration after 48 hrs by crystal violet staining based Boyden-chamber cell migration assay. The class given is functional. The gist of the method:
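Boyden chamber, 8 μm pores: 1 × 10^5 cells in serum-free medium above, 10% FBS medium below, compound at various concentrations in both chambers; migration 48 h. Non-migrated cells swabbed off; migrated cells fixed in methanol, stained 0.5% crystal violet 20 min, counted in six random fields under light microscope; expressed as % inhibition versus untreated.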

For test [16], the system named is CT26. The experiment in a line: Induction of apoptosis in mouse CT26 cells assessed as increase in Bax/Bcl2 protein ratio up to 40 uM after 48 hrs by Western blot analysis. The class given is functional, cell-based. A digest of the protocol:
as §4

Test [17] concerns HCT-116. Put plainly: Induction of apoptosis in human HCT116 cells assessed as necrotic cells at 40 uM after 48 hrs by Annexin V-FITC/propidium iodide staining-based flow cytometric analysis (reference value: 8.24 %). The class given is functional. A digest of the protocol:
as §6

Test [18] relates to CT26. Put plainly: Induction of apoptosis in mouse CT26 cells assessed as late apoptotic cells at 40 uM after 48 hrs by Annexin V-FITC/propidium iodide staining-based flow cytometric analysis (reference value: 6.49 %). The class given is functional. A digest of the protocol:
as §1

A further test concerns SW48. The experiment in a line: Inhibition of colony formation in human SW48 cells assessed as reduction in size of colonies up to 40 uM incubated for 24 hrs supplemented with fresh medium containing compound every 3 days for 12 days by crystal violet staining-based microscopic analysis. The class given is functional, cell-based. The gist of the method:
as §2

Calls of active or inactive are those of the source. The rule behind the calls is not given here.

With `COc1ccc(-c2cc(=O)c3c(O)c(OC)c(O)cc3o2)cc1` [PECTOLINARIGENIN], the outcome with HCT-116 [1], in the test on CT26 [6], in the test on CT26 [8], in the test with CT26 [12] and in the test on CT26 [16] was Active. Further, the inhibition result in the test on HCT-116 [2], in the test on CT26 [5], with HCT-116 [7] and in the test with SW48 was “Active” each time. In addition, the Activity in the test on CT26 [3] is 8.14%; in the test on HCT-116 [11] it was “Dose-dependent effect”; in the test on CT26 [13], “Dose-dependent effect”; with HCT-116 [14], 4.55%; in the test with HCT-116 [17] it was 7.17%; with CT26 [18], 13.4%. The viability at 40 µM with CT26 [4] stood at 67.3%. For the same compound, the inhibition entry was “Dose-dependent effect” with HCT-116 [9], “Tde” in the test with CT26 [10] and “Dose-dependent effect” in the test on HCT-116 [15].
